Compound activity deposited in PubChem by several laboratories.
A selection: hits, their analogues and other compounds. The true share with any hit is near 2.2%.
CSN inh = blocks human CSN-mediated cullin deneddylation | Q92905 | Purified CSN, SCF-Nedd8-OG deneddylation, fluorescence polarization | inhibition, % at 12.5 µM | 0.38% of 360,000 active | AID 651999;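 active = pattern-corrected inhibition above about 35%, with an unprinted fluorescence ratio check between 0.5 and 1.5, limit read from the data, passing the limit was not always enough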;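 note: 0% = enzyme with substrate and 100% = substrate without enzyme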
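Test system: purified human Csn5 enzyme expressed in HEK293T cells. Amount: 0.24 nM enzyme. Reagent: SCFSkp2-Nedd8OG substrate at 10 nM final. Schedule: 90 min incubation of compound, enzyme and substrate at room temperature. Detection: fluorescence polarization. Read-out: % inhibition of substrate cleavage by Csn5.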
Exocytosis inh = blocks lytic granule exocytosis; TALL-104 LAMP-1 surface exposure, flow cytometry; cells stimulated with thapsigargin and PMA; inhibition, % at 10 µM; 0.66% of 360,000 active; AID 651702;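 active = inhibition above about 55%, limit read from the data; inconclusive = no clear call, values can overlap the other calls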
HNF4A DNA FP = change in binding of human HNF4 alpha to DNA; activity change, % at 10 µM; P41235; 0.3% of 360,000 active; HNF4a-FITC DNA binding, fluorescence polarization, 1 h; in the data active = activity change above about 30%, passing the limit was not always enough
Target sequence (P41235 whole entry, looked up): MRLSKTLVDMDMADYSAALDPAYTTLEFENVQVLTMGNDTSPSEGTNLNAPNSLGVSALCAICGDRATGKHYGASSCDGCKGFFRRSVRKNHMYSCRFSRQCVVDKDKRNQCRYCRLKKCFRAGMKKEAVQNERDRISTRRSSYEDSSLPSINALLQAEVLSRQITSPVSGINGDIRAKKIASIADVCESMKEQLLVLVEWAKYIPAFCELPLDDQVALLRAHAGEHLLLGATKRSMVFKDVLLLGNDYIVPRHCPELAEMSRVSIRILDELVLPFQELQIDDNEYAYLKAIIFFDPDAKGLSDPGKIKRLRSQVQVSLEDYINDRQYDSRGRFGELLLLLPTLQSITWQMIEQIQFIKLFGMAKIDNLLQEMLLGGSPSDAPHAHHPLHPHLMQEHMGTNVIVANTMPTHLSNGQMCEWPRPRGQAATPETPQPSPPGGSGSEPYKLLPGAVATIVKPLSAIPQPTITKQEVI
Myeloid diff MLP = myeloid differentiation induction. calls only at 10 µM. 1% of 360,000 active. ER-HoxA9 myeloid progenitors, lysozyme-GFP differentiation, flow cytometry;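 active = normalized GFP-positive differentiation at or above the plate's own cutoff, the solvent-only control mean plus 3 SD; inconclusive = no clear call, values can overlap the other calls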;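 note: cells exposed to compound for four days before flow analysis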
Myeloid diff CP1 = compounds promoting myeloid differentiation. AID 651706. 2% of 2,300 active. shares compounds with Myeloid diff MLP. calls only. ER-HoxA9 myeloid progenitors, GFP/Mac1 double-positive flow;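 active = share of green or green-and-red cells above 9 and 9% in run 1 or 4 and 3% in run 2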
GFP autofluor = flagged as fluorescent in myeloid differentiation counter-screen; ER-HoxA9 myeloid progenitors, no estrogen, GFP autofluorescence flow cytometry; vehicle wells 0%, positive control 100%; shares compounds with Myeloid diff MLP; fluorescence response, % (no concentration beside the values); 7.4% of 2,300 active;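 active = over 5% cells positive for green fluorescent reporter, or over 2% positive for both it and APC stain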;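 note: range taken on the double positive population between DMSO and positive control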
* marks the source's active call; other numbers are inactive results; i = inactive; ? = inconclusive; · = no result given; + = active, no number.

SMILES	CSN inh	Exocytosis inh	HNF4A DNA FP	Myeloid diff MLP	Myeloid diff CP1	GFP autofluor
O=C(NCc1ccccc1Cl)C1CCCN(S(=O)(=O)c2cccc3nsnc23)C1 (centres undefined)	2	-6	3	i	i	0
Cc1cc(C)c(NC(=O)CN(C)CC(=O)N(C)CC(=O)Nc2c(Cl)cccc2Cl)c(C)c1	-4	2	-1	i	·	·
Cc1nn(CC(=O)NCc2ccccc2Cl)c(C)c1[N+](=O)[O-]	-3	-2	-2	+	i	1
Cc1ncsc1CCSc1nc2ccccc2c(=O)n1C	-3	-4	-2	i	i	0
O=C(CSc1nc2ccccc2c(=O)n1-c1ccccc1)NCc1ccc2c(c1)OCO2	1	-2	1	i	·	·
O=C(CSc1nnnn1-c1ccccc1)NCC1(N2CCOCC2)CCCCC1	-5	9	-3	i	i	3
O=C(NNC1=NCCC1)c1ccc(Br)cc1	1	0	0	i	·	·
C[C@H]1CN([C@@H](C)CO)C(=O)c2cc(NC(=O)C3CCCCC3)ccc2O[C@H]1CN(C)C(=O)Nc1ccc2c(c1)OCO2	0	-4	0	i	·	·
CS(=O)(=O)c1ccc2nc(NC(=O)CS(=O)(=O)Cc3ccccc3)sc2c1	7	1	-2	+	i	0
C/C(=N\Nc1ccc(C(=O)O)cc1)c1ccc(-n2ccnc2)cc1	0	0	-2	i	·	·
CC(=O)Oc1cc(C)cc2oc(=O)cc(-c3ccccc3)c12	-2	-4	1	i	i	0
COc1ccc(/C=C/C(=O)NCCC(=O)N2CCCN(C)CC2)cc1	0	1	4	i	i	0
C[C@H](CO)N1C[C@H](C)[C@@H](CN(C)Cc2cccnc2)Oc2cc(-c3cccnc3)ccc2S1(=O)=O	-1	-1	2	i	·	·
O=C(CNS(=O)(=O)c1ccccc1F)OCC(=O)c1c[nH]c2ccccc12	-1	-3	4	i	·	·
O=C(O)c1cc(NC(=O)C2CCCO2)cc(NC(=O)C2CCCO2)c1 (centres undefined)	2	3	-1	+	i	0
N/C(=N\OC(=O)Cc1ccccc1)c1ccncc1	4	-1	3	i	·	·
CCOC(=O)N1CCN(C(=O)CSCC(=O)Nc2nc(-c3ccc(C)cc3)cs2)CC1	-2	1	0	i	i	0
Cn1cc(-c2cnc3c(NC=O)cc(-c4cccc(C(F)(F)F)c4)cn23)cn1	7	2	1	+	i	2
Cc1ccc(C(=O)NC(=S)c2c(C)cc3ccccn23)cc1	3	0	2	+	i	11*
COc1cccc(Cn2nnc(C(=O)Nc3cc(C)ccc3OC)c2N)c1	1	-5	1	+	i	88*
COc1ccc(C(CCNCc2ccccc2)c2ccc(F)cc2)cc1 (centres undefined)	-14	9	3	i	i	2
COc1ccc(C(=O)NC(=S)Nc2cccc(S(=O)(=O)N3CCOCC3)c2)cc1	-5	1	-8	i	i	0
CCOc1ccccc1C1CC(c2cccs2)=NN1S(C)(=O)=O (centres undefined)	13	3	34	+	i	92*
COc1ccc(-c2cc(NC=O)c3ncc(-c4cccc(C(F)(F)F)c4)n3c2)c(OC)c1	7	12	10	+	i	0
C#CCOCCOCCOCCNc1nc(N2CCN(C(=O)[C@H](CCC(=O)O)n3cc(C(N)CC(C)C)nn3)CC2)nc(N2CCN(C(=O)[C@H](Cc3cc4ccccc4[nH]3)n3cc(C(N)[C@H](C)CC)nn3)CC2)n1 (some centres undefined)	·	-8	·	i	·	·
SMILES	CSN inh	Exocytosis inh	HNF4A DNA FP	Myeloid diff MLP	Myeloid diff CP1	GFP autofluor
COc1ccc(OCCN2CCC(C(=O)NC(c3ccc(F)cc3)c3ccc4ccccc4n3)CC2)cc1 (centres undefined)	0	12	-1	i	·	·
O=C(CSc1nnc(NC(=O)C2CC(=O)N(c3ccc(F)cc3)C2)s1)NCc1ccco1 (centres undefined)	8	-2	-3	i	·	·
Cc1onc(-c2c(Cl)cccc2Cl)c1C(=O)NCc1ccc(S(N)(=O)=O)cc1	6	-11	1	i	i	0
CC1C(=O)N(Cc2cn(CCC3OCCCO3)nn2)CCS(=O)(=O)N1Cc1ccc(-c2ccccc2)cc1 (centres undefined)	-6	-3	-4	+	i	0
CC(C)(C)C(=O)/C=C1\SCC(=O)N1CC(=O)N1CCN(c2ccccc2)CC1	0	7	1	i	i	1
CCN(CC)S(=O)(=O)c1ccc(N/N=C/c2ccc(O)cc2)nc1	-9	-1	-3	i	i	0
O=c1c2c(nc3n1CCCCC3)-c1ccccc1CC21CCCCC1	2	2	0	i	i	0
O=c1c(OC2OC(CO)C(O)C(O)C2OC2OC(CO)C(O)C(O)C2O)c(-c2ccc(O)cc2)oc2cc(O)cc(O)c12 (centres undefined)	2	4	1	i	·	·
Cc1nc(SCC(=O)NCC2CCCO2)c2c3c(sc2n1)CCC3 (centres undefined)	-1	-3	1	i	·	·
COc1ccccc1NC(=O)N1CCN(c2cc(-c3ccccc3)nc3ncnn23)CC1	1	0	2	i	i	0
Cc1cc(C(F)(F)F)nc(SCC(=O)c2cccc([N+](=O)[O-])c2)n1	1	-4	0	i	i	0
CC(C)N(Cc1cc2ccccc2[nH]c1=O)C(=O)C1CCCCC1	-10	10	7	i	i	0
C=CCN1C(=O)C(O)(CC(=O)c2ccc(OC)cc2OC)c2cc(Br)ccc21 (centres undefined)	-1	0	-3	i	i	0
Cc1ccc2cc(C#N)c(N3CCCN(C(=O)C4CCCO4)CC3)nc2c1C (centres undefined)	-2	1	8	i	i	1
CN(C)Cc1nc2ccccc2c(=O)n1Cc1nc(-c2cccc([N+](=O)[O-])c2)cs1	-5	1	-3	i	·	·
C[C@H](CO)N1C[C@H](C)[C@H](CN(C)Cc2ccncc2)Oc2cc(-c3ccccc3F)ccc2S1(=O)=O	1	-5	1	i	i	0
O=C(COc1cc2oc(=O)c3c(c2cc1Cl)CCC3)Nc1ccc(CN2CCOCC2)cc1	-2	-4	2	i	·	·
Cc1cnc(C(=O)OCC(=O)N2CC(C)CC(C)C2)cn1 (centres undefined)	-2	5	-3	i	·	·
CCc1ccccc1NC(=O)CNCC(=O)Nc1ccccc1CC	1	-2	4	+	i	0
O=C(NCCCN1CCCC1=O)c1ccc(S(=O)(=O)Nc2cccc(C(F)(F)F)c2)cc1	-2	-1	-3	i	·	·
CC1(C)CN(CCc2ccccc2)C(=O)[C@H]1CC(=O)Nc1ccccc1	-2	-2	4	+	i	10*
Cc1cccc(N2CCN(C(=O)C3CCN(S(=O)(=O)N4CCOCC4)CC3)CC2C)c1 (centres undefined)	1	-4	0	+	i	2
COc1ccc(C(=O)COC(=O)c2nn(C)cc2Cl)cc1	0	5	3	i	·	·
Cc1ccc(-c2nnc(N(C)C(=O)c3cccnc3)s2)cc1	0	0	2	i	i	0
O=C(O)COc1ccc(C(=O)Cc2ccc3c(c2)OCCCO3)c(O)c1	2	4	0	i	i	0
